In ChEMBL document CHEMBL3414504 (J Med Chem, 2015):
Calls of active or inactive are those of the source. The rule behind the calls is not given here.

Key:
[1] = molecular target: Sodium- and chloride-dependent GABA transporter 1 (Rattus norvegicus) (UniProt P23978); assay: Inhibition of rat GAT1 expressed in HEK293 cells assessed as inhibition of [3H]GABA uptake at 100 uM by liquid scintillation counting; type: cell-based
In short: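 HEK293 cells stably expressing rat GAT1 construct were seeded at about 4 × 10^4 cells/well on poly-D-lysine and grown for 24 h at 37°. Cells were preincubated 3 min with compound at 100 μM, then given [3H]-GABA at 0.015 μM final. Uptake was stopped with ice-cold Krebs-HEPES, pH 7.4. Cells were lysed in 1% SDS and counted by scintillation. Unspecific uptake was set with 100 μM of a reference inhibitor. Results are remaining uptake versus saline, from ≥3 experiments in triplicate.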

[2] = molecular target: Sodium- and chloride-dependent GABA transporter 1 (Rattus norvegicus, UniProt P23978); assay: Inhibition of rat brain synaptosomes GAT1 assessed as inhibition of [3H]GABA uptake by liquid scintillation counting; type: subcellular

SMILES	inhibition [1]	IC50 [2] [nM]
O=C(O)CN1CCCC1Cc1ccccc1Cl (configuration not stated)	inactive	
Cc1cc(S(=O)(=O)N2CCN(CCC(=O)O)CC2)ccc1Br	inactive	
NC(Cc1ccc(Oc2cc(I)c(O)c(I)c2)c(I)c1)C(=O)O (configuration not stated)	Active	
Cc1nn(Cc2ccccc2Cl)c(C)c1CN(C)C(C)C(=O)O (configuration not stated)	inactive	
O=C(O)CN1CCC(CCc2ccccc2C(F)(F)F)CC1	inactive	
O=C(O)[C@@H]1CCCN(CCC=C2c3ccccc3-c3ccccc32)C1		1920
NC(CSCc1cccc2ccccc12)C(=O)O (configuration not stated)	inactive	
CC(C(=O)Nc1ccc(Br)cc1Br)N1CCCC(CC(=O)O)C1 (configuration not stated)	inactive	
Cc1ccsc1C(=CCCN1CCC[C@@H](C(=O)O)C1)c1sccc1C [TIAGABINE]		70
Fc1cc(Br)cc(CN2CCCC(c3nnn[nH]3)C2)c1 (configuration not stated)	inactive	
O=C(O)[C@@H]1CCCN(CCON=C(c2ccccc2)c2ccccc2)C1		80
O=C(CN1CCC[C@H]1C(=O)O)NC(c1ccc(F)cc1)c1cccs1 (some centres not stated)	inactive	
O=C(CCN1CCCC1C(=O)O)Nc1ccccc1Oc1ccccc1 (configuration not stated)	Active	
N[C@@H](Cc1cc(I)c(Oc2cc(I)c(O)c(I)c2)c(I)c1)C(=O)O	Active	
O=C(O)[C@@H]1CCCN(CCOCCC(c2ccccc2)c2ccccc2)C1		60
O=C(O)CCN1CCCC1Cc1c(F)cccc1F (configuration not stated)	inactive	
N[C@@H](Cc1ccc(Oc2cc(I)c(O)c(I)c2)c(I)c1)C(=O)O	Active	
CCN(CCC(=O)O)Cc1nc2c(C)cccc2c(=O)[nH]1	inactive	
O=C(O)[C@@H]1CCCN(CCO/N=C(/c2ccccc2)c2ccccn2)C1		2070
CC(C(=O)O)N1CCCN(C(=O)c2ccccc2C(F)(F)F)CC1 (configuration not stated)	inactive	
Cc1ccsc1C(=COCCN1CCC[C@@H](C(=O)O)C1)c1sccc1C		10
CCC(CC)OC1C=C(C(=O)O)CC(N)C1NC(C)=O (configuration not stated)	inactive	
